≈ marks a conversion by molar mass, not a printed value.
Columns and labels:
[1] = system: Bacillus subtilis; assay: Antimicrobial activity against Bacillus subtilis after 24 hrs by micro-dilution susceptibility method; assay type: functional
Method in brief: (§1)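 Broth microdilution in Müller-Hinton broth against S. aureus IFO 3060, B. subtilis IFO 3007, E. coli IFO 3301 and P. aeruginosa IFO 3448. These are the same standard strains used in the disc-diffusion primary screen. Compounds were solubilized in DMSO. MIC recorded as the minimal inhibitory concentration.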

[2] = system: Bacillus subtilis; assay: Antimicrobial activity against Bacillus subtilis at 100 ug after 24 hrs by agar disc diffusion method; assay type: functional
Method in brief: (§2)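 Agar disc diffusion on Müller-Hinton agar. Sterile 8 mm filter-paper discs were moistened with the compound in DMSO. Strains were B. subtilis IFO 3007 and M. luteus IFO 3232. Plates were incubated at 37 °C, and growth-inhibition zone diameters were measured in mm after 24 h. DMSO served as the solvent control.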

[3] = system: Micrococcus luteus; assay: Antimicrobial activity against Micrococcus luteus after 24 hrs by micro-dilution susceptibility method; assay type: functional
Method in brief: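 MIC by broth microdilution in Müller-Hinton broth against M. luteus IFO 3232, the same strain used in the disc-diffusion primary screen.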

[4] = system: Pseudomonas aeruginosa; assay: Antimicrobial activity against Pseudomonas aeruginosa after 24 hrs by micro-dilution susceptibility method; assay type: functional; method in brief: as §1
[5] = system: Staphylococcus aureus; assay: Antimicrobial activity against Staphylococcus aureus after 24 hrs by micro-dilution susceptibility method; assay type: functional; method in brief: as §1
[6] = system: Micrococcus luteus; assay: Antimicrobial activity against Micrococcus luteus at 100 ug after 24 hrs by agar disc diffusion method; assay type: functional; method in brief: as §2
[7] = system: Staphylococcus aureus; assay: Antimicrobial activity against Staphylococcus aureus at 200 ug after 24 hrs by agar disc diffusion method; assay type: functional; conditions: read-out: DIZ
[8] = system: IGROV-1; assay: Cytotoxicity against human IGROV1 cells at 10 uM after 48 hrs by coulter counter analysis; assay type: functional; conditions: IGROV-1, 48 h, read-out: GI
[9] = system: Escherichia coli; assay: Antimicrobial activity against Escherichia coli at 200 ug after 24 hrs by agar disc diffusion method; assay type: functional; conditions: read-out: DIZ
[10] = system: Malme-3M; assay: Cytotoxicity against human MALME-3M cells at 10 uM after 48 hrs by coulter counter analysis; assay type: functional; conditions: read-out: GI
[11] = Cytotoxicity against human NCI-ADR-RES cells at 10 uM after 48 hrs by coulter counter analysis; assay type: functional; conditions: read-out: GI
[12] = system: SK-MEL-5; assay: Cytotoxicity against human SK-MEL-5 cells at 10 uM after 48 hrs by coulter counter analysis; assay type: functional; conditions: SK-MEL-5, 48 h, read-out: GI
[13] = system: NCI-H23; assay: Cytotoxicity against human NCI-H23 cells at 10 uM after 48 hrs by coulter counter analysis; assay type: functional; conditions: NCI-H23, 48 h, read-out: GI
[14] = target: T1, Dihydrofolate reductase (Bos taurus, UniProt P00376); assay: Inhibition of bovine DHFR after 2 mins by spectrophotometry
T1 sequence (P00376 whole entry): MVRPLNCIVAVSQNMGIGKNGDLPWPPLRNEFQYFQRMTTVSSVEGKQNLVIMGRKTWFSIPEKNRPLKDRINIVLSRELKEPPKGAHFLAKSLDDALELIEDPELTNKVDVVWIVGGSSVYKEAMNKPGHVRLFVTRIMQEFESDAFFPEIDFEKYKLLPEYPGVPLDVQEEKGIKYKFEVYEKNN

[15] = system: PC-3; assay: Cytotoxicity against human PC3 cells at 10 uM after 48 hrs by coulter counter analysis; assay type: functional; conditions: PC-3, 48 h, read-out: GI
[16] = system: RXF 393; assay: Cytotoxicity against human RXF393 cells at 10 uM after 48 hrs by coulter counter analysis; assay type: functional; conditions: RXF 393, 48 h, read-out: GI
[17] = system: SR; assay: Cytotoxicity against human SR cells at 10 uM after 48 hrs by coulter counter analysis; assay type: functional; conditions: read-out: GI
[18] = system: MDA-MB-435; assay: Cytotoxicity against human MDA-MB-435 cells at 10 uM after 48 hrs by coulter counter analysis; assay type: functional; conditions: MDA-MB-435, 48 h, read-out: GI
[19] = system: SNB-19; assay: Cytotoxicity against human SNB19 cells at 10 uM after 48 hrs by coulter counter analysis; assay type: functional; conditions: SNB-19, 48 h, read-out: GI
[20] = system: Hs-578T; assay: Cytotoxicity against human Hs578T cells at 10 uM after 48 hrs by coulter counter analysis; assay type: functional; conditions: read-out: GI
[21] = system: SN12C; assay: Cytotoxicity against human SN12C cells at 10 uM after 48 hrs by coulter counter analysis; assay type: functional; conditions: read-out: GI
[22] = system: MCF7; assay: Cytotoxicity against human MCF7 cells at 10 uM after 48 hrs by coulter counter analysis; assay type: functional; conditions: MCF7, 48 h, read-out: GI
[23] = system: Bacillus subtilis; assay: Antimicrobial activity against Bacillus subtilis at 200 ug after 24 hrs by agar disc diffusion method; assay type: functional; conditions: read-out: DIZ
[24] = system: CAKI-1; assay: Cytotoxicity against human Caki1 cells at 10 uM after 48 hrs by coulter counter analysis; assay type: functional; conditions: CAKI-1, 48 h, read-out: GI
[25] = system: T47D; assay: Cytotoxicity against human T47D cells at 10 uM after 48 hrs by coulter counter analysis; assay type: functional; conditions: read-out: GI
[26] = system: MOLT-4; assay: Cytotoxicity against human MOLT4 cells at 10 uM after 48 hrs by coulter counter analysis; assay type: functional; conditions: MOLT-4, 48 h, read-out: GI
[27] = system: Escherichia coli; assay: Antimicrobial activity against Escherichia coli after 24 hrs by micro-dilution susceptibility method
[28] = system: LOX IMVI; assay: Cytotoxicity against human LOXIMVI cells at 10 uM after 48 hrs by coulter counter analysis; assay type: functional; conditions: read-out: GI
[29] = system: RPMI-8226; assay: Cytotoxicity against human RPMI8226 cells at 10 uM after 48 hrs by coulter counter analysis; assay type: functional; conditions: RPMI-8226, 48 h, read-out: GI
[30] = system: Micrococcus luteus; assay: Antimicrobial activity against Micrococcus luteus at 200 ug after 24 hrs by agar disc diffusion method; assay type: functional; conditions: read-out: DIZ
[31] = system: HL-60(TB); assay: Cytotoxicity against human HL-60(TB) cells at 10 uM after 48 hrs by coulter counter analysis; assay type: functional; conditions: HL-60, 48 h, read-out: GI
[32] = system: NCI-H522; assay: Cytotoxicity against human NCI-H522 cells at 10 uM after 48 hrs by coulter counter analysis; assay type: functional; conditions: NCI-H522, 48 h, read-out: GI
[33] = system: UACC-62; assay: Cytotoxicity against human UACC62 cells at 10 uM after 48 hrs by coulter counter analysis; assay type: functional; conditions: UACC-62, 48 h, read-out: GI
[34] = system: SNB-75; assay: Cytotoxicity against human SNB75 cells at 10 uM after 48 hrs by coulter counter analysis; assay type: functional; conditions: SNB-75, 48 h, read-out: GI
[35] = system: CCRF-CEM; assay: Cytotoxicity against human CCRF-CEM cells at 10 uM after 48 hrs by coulter counter analysis; assay type: functional; conditions: read-out: GI
[36] = system: UO-31; assay: Cytotoxicity against human UO31 cells at 10 uM after 48 hrs by coulter counter analysis; assay type: functional; conditions: UO-31, 48 h, read-out: GI
[37] = system: A549; assay: Cytotoxicity against human A549/ATCC cells at 10 uM after 48 hrs by coulter counter analysis; assay type: functional; conditions: A549, 48 h, read-out: GI
[38] = system: SF-295; assay: Cytotoxicity against human SF295 cells at 10 uM after 48 hrs by coulter counter analysis; assay type: functional; conditions: SF-295, 48 h, read-out: GI
[39] = system: NCI-H226; assay: Cytotoxicity against human NCI-H226 cells at 10 uM after 48 hrs by coulter counter analysis; assay type: functional; conditions: NCI-H226, 48 h, read-out: GI
[40] = system: Pseudomonas aeruginosa; assay: Antimicrobial activity against Pseudomonas aeruginosa at 200 ug after 24 hrs by agar disc diffusion method; assay type: functional; conditions: read-out: DIZ
[41] = system: A498; assay: Cytotoxicity against human A498 cells at 10 uM after 48 hrs by coulter counter analysis; assay type: functional; conditions: A498, 48 h, read-out: GI
[42] = system: OVCAR-4; assay: Cytotoxicity against human OVCAR4 cells at 10 uM after 48 hrs by coulter counter analysis; assay type: functional; conditions: OVCAR-4, 48 h, read-out: GI
[43] = Cytotoxicity against human EKVX cells at 10 uM after 48 hrs by coulter counter analysis; assay type: functional; conditions: read-out: GI
[44] = system: MDA-MB-231; assay: Cytotoxicity against human MDA-MB-231 cells at 10 uM after 48 hrs by coulter counter analysis; assay type: functional; conditions: MDA-MB-231, 48 h, read-out: GI

## GENTAMICIN
[1]
  MIC: 2 µg/mL
[2]
  inhibition zone (IZ): 25 mm
[3]
  MIC: 2 µg/mL
[4]
  MIC: 1 µg/mL
[5]
  MIC: 2 µg/mL
[6]
  inhibition zone (IZ): 18 mm

## COc1cc2nc(Sc3ncccc3C(=O)O)n(Cc3ccccc3)c(=O)c2cc1OC
[1]
  MIC: 2 µg/mL (≈ 4.45 µM)
[7]
  zone of inhibition at 200 µg/disc: 22 mm
[8]
  inhibition of growth at 10 µM: < 10%
[9]
  zone of inhibition at 200 µg/disc: 18 mm
[10]
  inhibition of growth at 10 µM: < 10%
[11]
  inhibition of growth at 10 µM: < 10%
[12]
  inhibition of growth at 10 µM: < 10%
[13]
  inhibition of growth at 10 µM: < 10%
[14]
  IC50: 5000 nM
[15]
  inhibition of growth at 10 µM: < 10%
[16]
  inhibition of growth at 10 µM: < 10%
[17]
  inhibition of growth at 10 µM: 29.8%
[18]
  inhibition of growth at 10 µM: < 10%
[19]
  inhibition of growth at 10 µM: < 10%
[20]
  inhibition of growth at 10 µM: < 10%
[21]
  inhibition of growth at 10 µM: < 10%
[22]
  inhibition of growth at 10 µM: 13.5%
[23]
  zone of inhibition at 200 µg/disc: 26 mm
[24]
  inhibition of growth at 10 µM: 15.9%
[25]
  inhibition of growth at 10 µM: < 10%
[26]
  inhibition of growth at 10 µM: 13.8%
[27]
  MIC: 4 µg/mL (≈ 8.9 µM)
[28]
  inhibition of growth at 10 µM: < 10%
[29]
  inhibition of growth at 10 µM: 12.5%
[30]
  zone of inhibition at 200 µg/disc: 15 mm
[31]
  inhibition of growth at 10 µM: 13.2%
[32]
  inhibition of growth at 10 µM: 17.3%
[33]
  inhibition of growth at 10 µM: 11.6%
[34]
  inhibition of growth at 10 µM: < 10%
[35]
  inhibition of growth at 10 µM: < 10%
[36]
  inhibition of growth at 10 µM: 14.6%
[37]
  inhibition of growth at 10 µM: < 10%
[38]
  inhibition of growth at 10 µM: < 10%
[39]
  inhibition of growth at 10 µM: 14%
[40]
  zone of inhibition at 200 µg/disc: 12 mm
[41]
  inhibition of growth at 10 µM: < 10%
[42]
  inhibition of growth at 10 µM: 14.3%
[43]
  inhibition of growth at 10 µM: 23.1%
[44]
  inhibition of growth at 10 µM: < 10%
[5]
  MIC: 4 µg/mL (≈ 8.9 µM)

## COc1cc2nc(Sc3cnc(N)s3)n(-c3ccccc3)c(=O)c2cc1OC
[1]
  MIC: 4 µg/mL (≈ 9.7 µM)
[7]
  zone of inhibition at 200 µg/disc: 18 mm
[8]
  inhibition of growth at 10 µM: 13%
[9]
  zone of inhibition at 200 µg/disc: 18 mm
[10]
  inhibition of growth at 10 µM: < 10%
[11]
  inhibition of growth at 10 µM: < 10%
[12]
  inhibition of growth at 10 µM: < 10%
[13]
  inhibition of growth at 10 µM: < 10%
[14]
  IC50: 500 nM
[15]
  inhibition of growth at 10 µM: 12%
[16]
  inhibition of growth at 10 µM: < 10%
[17]
  inhibition of growth at 10 µM: 14.8%
[18]
  inhibition of growth at 10 µM: < 10%
[19]
  inhibition of growth at 10 µM: < 10%
[20]
  inhibition of growth at 10 µM: < 10%
[21]
  inhibition of growth at 10 µM: < 10%
[22]
  inhibition of growth at 10 µM: < 10%
[23]
  zone of inhibition at 200 µg/disc: 20 mm
[24]
  inhibition of growth at 10 µM: 17.8%
[25]
  inhibition of growth at 10 µM: < 10%
[26]
  inhibition of growth at 10 µM: < 10%
[27]
  MIC: 4 µg/mL (≈ 9.7 µM)
[28]
  inhibition of growth at 10 µM: < 10%
[29]
  inhibition of growth at 10 µM: 12.5%
[30]
  zone of inhibition at 200 µg/disc: 16 mm
[3]
  MIC: 4 µg/mL (≈ 9.7 µM)
[31]
  inhibition of growth at 10 µM: < 10%
[32]
  inhibition of growth at 10 µM: < 10%
[33]
  inhibition of growth at 10 µM: < 10%
[34]
  inhibition of growth at 10 µM: < 10%
[35]
  inhibition of growth at 10 µM: < 10%
[36]
  inhibition of growth at 10 µM: 22.2%
[37]
  inhibition of growth at 10 µM: < 10%
[38]
  inhibition of growth at 10 µM: < 10%
[39]
  inhibition of growth at 10 µM: < 10%
[40]
  zone of inhibition at 200 µg/disc: 14 mm
[41]
  inhibition of growth at 10 µM: < 10%
[42]
  inhibition of growth at 10 µM: < 10%
[43]
  inhibition of growth at 10 µM: 12.7%
[44]
  inhibition of growth at 10 µM: 18.6%
[5]
  MIC: 8 µg/mL (≈ 19.4 µM)
